The nature of data set [1]: Cytotoxicity against human 518A2 cells after 96 hrs by SRB assay. The following applies: Homo sapiens, 518A2, 96 h; read-out: IC50. The data set is classed as functional, cell-based. The method, boiled down: (§1)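 Cells exposed to test compounds for 96 h, then viable cells measured by sulforhodamine B staining as a percentage of untreated controls. IC50 read from dose-response curves, averaged over at least three independent experiments. Compounds tested free and also encapsulated in soybean-lecithin liposomes extruded through a 100 nm polycarbonate membrane (hydrodynamic diameter 70-120 nm, Z-average 105 nm, encapsulation >96% by HPLC).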
A general note: Sulforhodamine B stains cellular protein and so reports cell mass.

The subject of another data set is A-431. The data set can be described thus: Cytotoxicity against human A431 cells after 96 hrs by SRB assay. The class given is functional, cell-based. To be noted: Homo sapiens, A-431, 96 h; read-out: IC50. The gist of the method: as §1
A short description of data set [2]: Cytotoxicity against human A253 cells after 96 hrs by SRB assay. The class given is functional, cell-based. The following applies: Homo sapiens, A253, 96 h; read-out: IC50. The gist of the method: as §1
The next data set relates to FaDu. The data set can be described thus: Cytotoxicity against human FADU cells after 96 hrs by SRB assay. To be noted: Homo sapiens, FaDu, 96 h; read-out: IC50. The data set is classed as functional, cell-based. The gist of the method:
as §1

Data set [3] has as its system A549. As to the kind of experiment: Cytotoxicity against human A549 cells after 96 hrs by SRB assay. The data set is classed as functional, cell-based. To be noted: Homo sapiens, A549, 96 h; read-out: IC50. The method, boiled down: as §1
The next data set has as its system A2780. As to the kind of experiment: Cytotoxicity against human A2780 cells after 96 hrs by SRB assay. The class given is functional, cell-based. To be noted: Homo sapiens, A2780, 96 h; read-out: IC50. The gist of the method: as §1
The subject of a further data set is DLD-1. The data set can be described thus: Cytotoxicity against human DLD1 cells after 96 hrs by SRB assay. The data set is classed as functional, cell-based. To be noted: Homo sapiens, DLD-1, 96 h; read-out: IC50. The gist of the method:
as §1

The test system of another data set is HCT-8. As to the kind of experiment: Cytotoxicity against human HCT8 cells after 96 hrs by SRB assay. The data set is classed as functional, cell-based. To be noted: Homo sapiens, HCT-8, 96 h; read-out: IC50. The method, boiled down:
as §1

The test system of another data set is HCT-116. As to the kind of experiment: Cytotoxicity against human HCT116 cells after 96 hrs by SRB assay. The data set is classed as functional, cell-based. The following applies: Homo sapiens, HCT-116, 96 h; read-out: IC50. The gist of the method:
as §1

Another data set relates to HT-29. The data set can be described thus: Cytotoxicity against human HT-29 cells after 96 hrs by SRB assay. The class given is functional, cell-based. The following applies: Homo sapiens, HT-29, 96 h; read-out: IC50. The gist of the method:
as §1

Data set [4] concerns SW480. As to the kind of experiment: Cytotoxicity against human SW480 cells after 96 hrs by SRB assay. The class given is functional, cell-based. The following applies: Homo sapiens, SW480, 96 h; read-out: IC50. The gist of the method:
as §1

A further data set deals with 8505C. As to the kind of experiment: Cytotoxicity against human 8505C cells after 96 hrs by SRB assay. The class given is functional, cell-based. The following applies: Homo sapiens, 8505C, 96 h; read-out: IC50. The gist of the method:
as §1

Another data set concerns SW-1736. As to the kind of experiment: Cytotoxicity against human SW1736 cells after 96 hrs by SRB assay. The following applies: Homo sapiens, SW-1736, 96 h; read-out: IC50. The data set is classed as functional, cell-based. The method, boiled down: as §1
The test system of another data set is MCF7. The data set can be described thus: Cytotoxicity against human MCF7 cells after 96 hrs by SRB assay. The class given is functional, cell-based. The following applies: Homo sapiens, MCF7, 96 h; read-out: IC50. The method, boiled down: as §1
A short description of data set [5]: Cytotoxicity against human Lipo cells after 96 hrs by SRB assay. The class given is functional, cell-based. To be noted: Homo sapiens, Lipo, 96 h; read-out: IC50. The method, boiled down:
as §1

A further data set has as its system NIH3T3. The data set can be described thus: Cytotoxicity against mouse NIH/3T3 cells after 96 hrs by SRB assay. The class given is cell-based. The following applies: NIH3T3, 96 h. The gist of the method:
as §1

Data set [6] concerns A549. As to the kind of experiment: Induction of apoptosis in human A549 cells at 0.8 uM by acridine orange/ethidium bromide staining. The class given is functional, cell-based.
A short description of data set [7]: Solubility of the compound in water. The data set is classed as physicochemical. The following applies: buffer.
The test system of data set [8] is SW480. The data set can be described thus: Induction of apoptosis in human SW480 cells assessed as DNA laddering at IC90 concentration after 24 hrs.
Data set [9] has as its system SW480. As to the kind of experiment: Induction of apoptosis in human SW480 cells assessed as DNA laddering at 6 uM after 24 hrs. The class given is functional, cell-based.
Data set [10] in a line: Chemical stability of the compound. The data set is classed as physicochemical.

Active and inactive are the calls of the source. The calls are words filed in the database; no cut-off is given here.

In the case of `C=C1C[C@]2(C)[C@H]3CC[C@@H]4[C@H]5[C@H](C(=C)C)CC[C@]5(C(=O)O)CC[C@@]4(C)[C@]3(C)CC[C@H]2C(C)(C)C1=O`, the IC50 in [1] amounted to 0.5 µM; with A-431, 0.2 µM; in data set [2], 0.4 µM; in the data set with FaDu, 0.5 µM; in the data set on A549 [3], 0.6 µM; in the data set with A2780, 0.6 µM. Moreover, the IC50 was found to be 0.4 µM with DLD-1; 0.2 µM in the data set with HCT-8; 0.2 µM with HCT-116; 0.4 µM with HT-29; 0.4 µM in the data set on SW480 [4]; 0.6 µM with 8505C. Also, the half-maximal inhibitory concentration (IC50) in the data set on SW-1736 came out at 0.4 µM; in the data set on MCF7, 0.3 µM; in data set [5] it was 0.6 µM; in the data set on NIH3T3 it was 0.8 µM. The outcome in the data set with A549 [6] and in the data set with SW480 [8] was Active. Moreover, in data set [7], the solubility result is reported as “Insoluble”.

As for `C=C(C)[C@@H]1CC[C@]2(C(=O)OC)CC[C@]3(C)[C@H](CC[C@@H]4[C@@]5(C)C[C@@H](CSCCO)C(=O)C(C)(C)[C@@H]5CC[C@]43C)[C@@H]12`, the IC50 in [1] amounted to 1.5 µM; in the data set on A-431, 1.7 µM; in data set [2], 1.5 µM; with FaDu, 2.5 µM; in the data set on A549 [3], 2.1 µM; in the data set with A2780, 1.6 µM. Moreover, the IC50 with DLD-1 came to 2.5 µM; with HCT-8, 2.5 µM; with HCT-116, 1.9 µM; in the data set with HT-29 it was 1.4 µM; in the data set with SW480 [4], 1.5 µM; in the data set on 8505C, 2.3 µM. Also, the IC50 with SW-1736 was 2.1 µM; with MCF7, 1.5 µM; in [5], 1.8 µM; with NIH3T3, 2.1 µM. The outcome in the data set on SW480 [9] and in the data set with A549 [6] was Active. For the same compound, the solubility result in data set [7] is reported as “Insoluble”.

For the compound `C=C(C)[C@@H]1CC[C@]2(C(=O)OC)CC[C@]3(C)[C@H](CC[C@@H]4[C@@]5(C)C[C@@H](CN(C)C)C(=O)C(C)(C)[C@@H]5CC[C@]43C)[C@@H]12`, the solubility result in [7] is given as “Insoluble”. Moreover, in [10], the Stability result is “Unstable”.

The term IC50 denotes the point on the concentration scale where inhibition reaches its midpoint.

The values above are taken from ChEMBL document CHEMBL2034930, “Alkylidene branched lupane derivatives: synthesis and antitumor activity” (Eur J Med Chem, 2012).
